Experimental findings from ChEMBL document CHEMBL3297729, “Design, synthesis and biological activity of piperlongumine derivatives as selective anticancer agents” (Eur J Med Chem, 2014) are described below.

SMILES strings stand for the structures. The source made the active and inactive calls. No cut-off for these calls is given here.

What is called IC50 is the concentration that gives 50% inhibition. Lower therefore signals higher potency. The inhibition in vivo is the drop in the measured response relative to a control, in per cent.

One series concerns MDA-MB-231. As to the kind of experiment: Cytotoxicity against human MDA-MB-231 cells after 72 hrs by MTT assay. The class given is functional, cell-based. Particulars: MDA-MB-231, 72 h. The essentials:
(§1)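 MTT assay. Cells seeded at 5 × 10^3/well and grown 24 h at 37 °C in humidified 5% CO2. Compounds added at a range of concentrations in triplicate wells, with 0.1% DMSO as control, for 72 h. MTT (5 mg/mL solution) added for a further 4 h. Formazan dissolved in DMSO and absorbance read at 570 nm. IC50 derived by the Logit method.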

The test system of the next series is HCT-116. As to the kind of experiment: Cytotoxicity against human HCT116 cells after 72 hrs by MTT assay. Particulars: HCT-116, 72 h. The class given is functional, cell-based. The essentials:
as §1
Background: Formazan colour is commonly taken as a measure of viable cells.

The next series concerns WI-38. The series is described as follows: Cytotoxicity against human WI38 cells after 72 hrs by MTT assay. Type of series: cell-based. Particulars: WI-38, 72 h. An outline of the steps: as §1
The nature of series [1]: Cytotoxicity against human Hep3B cells after 72 hrs by MTT assay. The class given is functional, cell-based, Hep 3B2. An outline of the steps: as §1
Series [2] relates to A549. The series is described as follows: Cytotoxicity against human A549 cells after 72 hrs by MTT assay. Particulars: A549, 72 h. The class given is functional, cell-based. An outline of the steps: as §1
Series [3] relates to A549. The series is described as follows: Increase of ROS level in human A549 cells at 10 uM after 1 hr by fluorescence microscopic analysis. Type of series: functional, cell-based. The essentials:
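Cells treated with compound or DMSO for 1 h, then loaded with 10 μM DCFH-DA for 30 min at 37 °C. Washed twice with PBS and imaged at once by fluorescence microscopy. Mean fluorescence compared with control.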

For a further series, the system named is Mus musculus. The series is described as follows: Toxicity in human A549 cells xenografted BALB/C nude mouse assessed as reduction of body weight at 2 mg/kg, ip administered for 14 days. Type of series: organism-based. The arrangement: dose 2 mg/kg, route intraperitoneal. Particulars: in vivo, 336 h. An outline of the steps:
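Male BALB/C nude mice (18–20 g) implanted sc in the right axilla with A549 cells. Dosing began at tumor volume about 100–300 mm3 (day 17): 2 mg/kg ip daily for 14 days, in normal saline with tween-80 as solubilizer. Six mice per treatment group, eight controls. Caliper tumor volume (1/2·a·b²) and body weight recorded every 4 days. Sacrifice on days 30–33 and tumors excised.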
Background: Xenograft models place foreign cells or tissue in a host animal.

In series [4] the test system is A549. The series is described as follows: Antitumor activity against human A549 cells xenografted in BALB/C nude mouse assessed as inhibition of tumor growth at 2 mg/kg, ip administered for 14 days. The class given is functional. Particulars: 336 h, route intraperitoneal.
Series [5] is described as follows: Selectivity ratio of IC50 for human MRC5 cells to IC50 for human HCT116 cells. Type of series: ADME, cell-based, HCT-116. Particulars: MRC5 cells versus HCT116 cells, read-out: Ratio IC50.
Series [6] in a line: Selectivity ratio of IC50 for human MRC5 cells to IC50 for human MDA-MB-231 cells. The class given is ADME, cell-based. Particulars: MRC5 cells versus MDA-MB-231 cells, read-out: Ratio IC50.
Series [7] is described as follows: Cytotoxicity against human ZR75-30 cells after 72 hrs by MTT assay. Type of series: functional, cell-based. Particulars: ZR-75-30, 72 h. An outline of the steps: as §1
The test system of the next series is MRC5. The series is described as follows: Cytotoxicity against human MRC5 cells after 72 hrs by MTT assay. The class given is cell-based. Particulars: MRC5, 72 h. The essentials:
as §1

Series [8] can be described thus: Selectivity ratio of IC50 for human MRC5 cells to IC50 for human ZR75-30 cells. The class given is ADME, cell-based. Particulars: MRC5 cells versus ZR75-30 cells, read-out: Ratio IC50.

Regarding `COc1cc(/C=C(\C)C(=O)N2CCC=C(Br)C2=O)cc(OC)c1OC`, the IC50 is 2.47 µM with MDA-MB-231; 6.2 µM with HCT-116; 7.16 µM in the series with WI-38; 3.1 µM in [1]; 2.67 µM in the series on A549 [2].
As to `COc1cc(/C=C(\C)C(=O)N2CCC=C(Cl)C2=O)cc(OC)c1OC`, the result with A549 [3] was Active. Further, the 50% inhibitory concentration (IC50) stood at 6.07 µM in the series on MDA-MB-231; 9.85 µM with HCT-116; 19.6 µM in the series on WI-38; 16.7 µM in series [1]; 3.94 µM with A549 [2]. In the series with Mus musculus, the Activity result is reported as “Non-toxic”. In the series with A549 [4], the inhibition in vivo at 2 mg/kg is 48.6%.
With `CC/C(=C\c1cc(OC)c(OC)c(OC)c1)C(=O)N1CCC=C(Cl)C1=O`, the half-inhibitory concentration (IC50) in the series with MDA-MB-231 amounted to 7.27 µM; with HCT-116, 9.17 µM; in the series with WI-38, 5.48 µM; in series [1], 19 µM; with A549 [2] it was 4.06 µM.
As for `COc1cc(/C=C/C(=O)N2CCC=C(Cl)C2=O)cc(OC)c1OC`, the IC50 in the series on MDA-MB-231 was determined as 6.71 µM; in the series on HCT-116 it was 4.28 µM; in [7], 4.49 µM; in the series on MRC5, 14.3 µM; with A549 [2] it was 19.8 µM. Further, the selectivity ratio in series [5], in series [6] and in series [8] was 2 each time.
Regarding `COc1cc(/C=C(\C)C(=O)N2CCC=C(N3CCOCC3)C2=O)cc(OC)c1OC`, the IC50 (in the series on MDA-MB-231; with HCT-116; in [7]; with MRC5; with A549 [2]) was over 100 µM each time.
For `CC/C(=C\c1cc(OC)c(OC)c(OC)c1)C(=O)N1CCC=C(Br)C1=O`, the IC50 in the series on MDA-MB-231 worked out at 2.12 µM; in the series with HCT-116, 3.02 µM; in the series with WI-38, 7.94 µM; in series [1], 8.12 µM; with A549 [2] it was 2.18 µM.
Turning to `COc1cc(/C=C/C(=O)N2CCC=C(N3CCOCC3)C2=O)cc(OC)c1OC`, the IC50 was over 100 µM in the series with MDA-MB-231; 47.2 µM with HCT-116; 52.6 µM in [7]; 56.1 µM with MRC5; over 100 µM in the series with A549 [2].
`CCC/C(=C\c1cc(OC)c(OC)c(OC)c1)C(=O)N1CCC=C(N2CCOCC2)C1=O`: the IC50 in the series with MDA-MB-231 was over 100 µM; in the series on HCT-116, over 100 µM; in series [7], over 100 µM; with MRC5 it was 52.5 µM; in the series with A549 [2], over 100 µM.
Take `CCC/C(=C\c1cc(OC)c(OC)c(OC)c1)C(=O)N1CCC=C(Cl)C1=O`: the IC50 in the series on MDA-MB-231 was found to be 8.13 µM; in the series with HCT-116 it was 8.08 µM; in the series with WI-38, 10.4 µM; in series [1], 22.4 µM; in the series on A549 [2] it was 3.81 µM.
Regarding `COc1cc(/C=C/C(=O)N2CCC=CC2=O)cc(OC)c1OC` [PIPLARTINE], the IC50 in the series on MDA-MB-231 was determined as 8.46 µM; in the series on HCT-116, 6.04 µM; in [7], 5.86 µM; in the series with MRC5, 35 µM; with WI-38 it was 26.8 µM; in [1] it was 69.5 µM. The half-inhibitory concentration (IC50) in the series with A549 [2] is 22.9 µM.
As for `CCCC/C(=C\c1cc(OC)c(OC)c(OC)c1)C(=O)N1CCC=C(Cl)C1=O`, the 50% inhibitory concentration (IC50) in the series with MDA-MB-231 was 6.55 µM; in the series with HCT-116 it was 7.53 µM; in the series on WI-38 it was 7.93 µM; in [1], 14.8 µM; in the series on A549 [2], 3.78 µM.
Take `CC/C(=C\c1cc(OC)c(OC)c(OC)c1)C(=O)N1CCC=CC1=O`: the IC50 in the series with MDA-MB-231 was found to be 23.7 µM; in the series with HCT-116, 12.3 µM; in [7], 3.16 µM; in the series with MRC5, 13.5 µM; in the series with A549 [2], 17.9 µM.
For `CC/C(=C\c1cc(OC)c(OC)c(OC)c1)C(=O)N1CCC=C(N2CCOCC2)C1=O` the same measures were over 100 µM, over 100 µM, over 100 µM, over 100 µM and over 100 µM.
Take `COc1cc(/C=C/C(=O)N2CCC=C(Br)C2=O)cc(OC)c1OC`: the half-inhibitory concentration (IC50) in the series on MDA-MB-231 amounted to 2.73 µM; in the series on HCT-116 it was 7.12 µM; in the series with WI-38 it was 20.7 µM; in series [1] it was 8.09 µM; in the series on A549 [2], 4.79 µM.
On the same counts, the results for `CCCC/C(=C\c1cc(OC)c(OC)c(OC)c1)C(=O)N1CCC=C(Br)C1=O` are 2.44 µM, 2.59 µM, 9.21 µM, 14.8 µM and 2.56 µM.
Turning to `COc1cc(/C=C(\C)C(=O)N2CCC=CC2=O)cc(OC)c1OC`, the concentration for half-maximal inhibition (IC50) with MDA-MB-231 was 11.7 µM; in the series on HCT-116, 10.3 µM; in series [7], 3.32 µM; in the series with MRC5 it was 19.4 µM; with A549 [2], 23.9 µM.
As for `CCC/C(=C\c1cc(OC)c(OC)c(OC)c1)C(=O)N1CCC=C(Br)C1=O`, the IC50 in the series with MDA-MB-231 came to 2.36 µM; in the series on HCT-116 it was 2.14 µM; in the series with WI-38 it was 5.02 µM; in series [1], 5.54 µM; in the series on A549 [2], 2.63 µM.
